Source: paper PMC3464052 (Journal of medicinal chemistry, 2012)
Like-named read-outs stand apart in the source and are kept apart here.

How the values were obtained:
[1] = target: T1, human α4β2-nAChRs (Homo sapiens, UniProt P17787+P43681); details: cited from earlier work
[2] = tested on: mice; test: SmartCube automated behavioral signature; assay type: in vivo, mouse; details: i.p., 15 min before testing
[3] = target: Ct-AChBP (Capitella teleta, UniProt I6L8L2); test: biochemical; assay type: binding
[4] = 1 h incubation, starting concentration 1 μM; ref [16]; cited from earlier work
[5] = target: T1, human α4β2-nAChRs; test: 86Rb+ ion flux assay, SH-EP1 cells; assay type: cell-based; details: mixture of HS and LS α4β2-nAChRs
Summary of the method: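 Human α4β2-nAChRs stably expressed in SH-EP1 cells, as a mixture of high- and low-sensitivity forms. Agonist responses are expressed relative to a maximally efficacious concentration of the full agonist carbamylcholine. Inactivation of function is measured after a 10 min pre-exposure to test compound. Concentration-response curves are fitted by semi-logarithmic nonlinear regression.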

[6] = tested on: mice; test: Mouse forced swim test; assay type: in vivo
[7] = target: α4β2-nAChR (Rattus norvegicus, UniProt P09483+P12390); test: [3H]epibatidine binding competition, heterologously expressed α4β2-nAChR; details: from Ki values
[8] = Liver microsome stability, mouse; assay type: in vitro ADME; details: mouse liver microsomes, 1 h, 2 μM
[9] = Liver microsome stability, rat; assay type: in vitro ADME; details: rat liver microsomes, 1 h, 2 μM
[10] = Liver microsome stability, dog; assay type: in vitro ADME; details: dog liver microsomes, 1 h, 2 μM
[11] = Liver microsome stability, human; assay type: in vitro ADME; details: human liver microsomes, 1 h, 2 μM
[12] = intraperitoneally, 3 or 10 mg/kg

In the case of `CN1CCC[C@H]1c1cccnc1` [compound 1, nicotine, reference compound], the “Agonism Hill slope” value [1] is listed as 1.0±0.1 and the “Inactivation Hill Slope” value [1] is listed as −0.8±0.09.
For `OCC[C@H]1C[C@@H]1c1cncc(OC[C@@H]2CCN2)c1` [compound 5], the SmartCube behavioral signature [2] is given as “signature of activity suggesting potential antidepressant-like effect”, the “Agonism Efficacy at HS” value ([1]; HS α4β2-nAChR, extrapolated using sazetidine-A as full agonist, ref [16]) is given as 92±6% and the “Inactivation Efficacy” value ([1]; mixture of HS and LS, ref [16]) is given as 62±1%. The “Agonism Hill slope” value ([1]; ref [16]) was 1.0±0.4 and the “Inactivation Hill Slope” value ([1]; ref [16]) was −1.4±0.2.
For `CNC(=O)OCC[C@H]1C[C@@H]1c1cncc(OC[C@@H]2CCN2)c1` [compound 6], the Ki [3] is given as 22 ± 3 nM, the SmartCube behavioral signature [2] is given as “signature of activity suggesting potential antidepressant-like effect” and the “tested compound remained unchanged” value [4] is given as 98%.
In the case of `CC[C@H]1C[C@@H]1c1cncc(OC[C@@H]2CCN2)c1.O=C(O)C(F)(F)F` [compound 10, 3-[(2(S)-Azetidinyl)methoxy]-5-((1S,2S)-2-ethylcyclopropyl)pyridine Trifluoroacetate], the “Agonism Hill slope” value [5] is reported as 1.1±0.2, the “Inactivation Hill Slope” value [5] is reported as −1.1±0.3 and the SmartCube behavioral signature [2] is reported as “signature of activity suggesting potential antidepressant-like effect”. For the same compound, the “effect in the forced swim test” value [6, 12] was “no significant effect”.
In the case of `FCC[C@H]1C[C@@H]1c1cncc(OC[C@@H]2CCN2)c1.O=C(O)C(F)(F)F` [compound 12, 3-[(2(S)-Azetidinyl)methoxy]-5-[(1S,2R)-2-(2-fluoroethyl)cyclopropyl]pyridine Trifluoroacetate], the “selectivity for α4β2- over α3β4-nAChRs” value [7] is reported as “greater than 16000 fold”, the “Agonism Hill slope” value [5] is reported as 1.3±0.5 and the “Inactivation Hill Slope” value [5] is reported as −1.2±0.4. The SmartCube behavioral signature [2] was “signature of activity suggesting potential antidepressant-like effect”, the “effect in the forced swim test” value ([6]; intraperitoneally or orally) was “antidepressant-like effect” and the “minimal dose with significant reduction in immobility” value ([6]; intraperitoneally or orally) was 3 mg/kg. For the same compound, the compound remained unchanged [8] was “no less than 98%”, the compound remained unchanged [9] was “no less than 98%” and the compound remained unchanged [10] was “no less than 98%”. The compound remained unchanged [11] was “no less than 98%”.
For `FC(F)C[C@H]1C[C@@H]1c1cncc(OC[C@@H]2CCN2)c1.O=C(O)C(F)(F)F` [compound 13, 3-[(2(S)-Azetidinyl)methoxy]-5-[(1S,2R)-2-(2,2-difluoroethyl)cyclopropyl]pyridine Trifluoroacetate], the “selectivity for α4β2- over α3β4-nAChRs” value [7] was “greater than 16000 fold”, the “Agonism Hill slope” value [5] was 1.4±0.4 and the “Inactivation Hill Slope” value [5] was −1.1±0.3. The SmartCube behavioral signature [2] was “signature of activity suggesting potential antidepressant-like effect” and the “effect in the forced swim test” value [6, 12] was “no significant effect”.
In the case of `CN[C@H]1CC[C@@H](c2ccc(Cl)c(Cl)c2)c2ccccc21` [sertraline, reference compound], the “effect on immobility in the forced swim test” value ([6]; positive control, 20 mg/kg) is reported as “expected decrease in immobility”.
